Reference: publication PMC5955769 (ACS chemical neuroscience, 2018)

How the values were obtained:
Nrf2 = test: Neh2-luc SH-SY5Y cell-based reporter; conditions: for Nrf2 activity in Neh2-luciferase reporter assay (library screen): IRSF SMART library screen
Outline: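 Luciferase reporter in SH-SY5Y cells carrying the Nrf2 Neh2 fusion (Neh2-luc). It is used to find agents that directly stabilize the Nrf2 transcription factor. Run as a screen of an approved and preclinical drug library, and as concentration-response testing of selected compounds. TBHQ was the reference Nrf2 activator.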

HIF-1α = test: ODD-luc SH-SY5Y cell reporter; format: cell-based; conditions: SH-SY5Y cells
Outline: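 HIF-1α ODD-luciferase reporter in SH-SY5Y cells, run as concentration-response testing. The PHD inhibitor FG-4592 served as the HIF-activating control.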

| Compound | Nrf2 activity in Neh2-luciferase reporter assay (library screen) (Nrf2) | HIF-1α (ODD-luc) fold activation (HIF-1α) [fold] | Nrf2 (Neh2-luc) fold activation (Nrf2; SH-SY5Y cells, fold increase in luminescence relative to vehicle control) [fold] |
| --- | --- | --- | --- |
| Nc1ccccc1NC(=O)c1ccc(CNC(=O)OCc2cccnc2)cc1 [entinostat] | completely inactive | – | – |
| O=C(/C=C/C#Cc1cccc(NS(=O)(=O)c2ccccc2)c1)NO [oxamflatin] | Nrf2 hits | – | – |
| CC(/C=C/C(=O)NO)=C\[C@@H](C)C(=O)c1ccc(N(C)C)cc1 [TSA] | Nrf2 hits | – | – |
| CC(=O)Nc1ccc(C(=O)Nc2ccccc2N)cc1 [tacedinaline] | inactive | – | – |
| O=C(CCCCCCC(=O)Nc1ccccc1)NO [SAHA] | Nrf2 hits | – | – |
| CN1CCc2c(c3ccccc3n2Cc2ccc(C(=O)NO)cc2)C1 [tubastatin] | Nrf2 hits | 2.4 | – |
| CC1(C)CNc2ccccc21 [3,3-dimethylindoline (III)] | – | – | 1.8 |
